Screens from PubChem.
The list is not random: actives were taken first. Their share in the collection is about 3.5%.
MrgX1 antag – antagonists of human MrgX1 receptor. Q96LB2. MRGX1-HEK293 calcium flux, Fluo-4, BAM8-22 antagonism; hits give low values. B-score at 10 µM. 310,000 compounds, 1.3% hits. AID 588676;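 active = calcium-response B-score plate-corrected more than 3 library SD below zero, starting fluorescence within 5 deviations, no agonist response on first addition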;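 note: peak minus trough fluorescence over baseline after final BAM8-22 challenge near maximal dose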
RGS4 inh – human RGS4 inhibition | HEK293 M3R/RGS4 inducible, Fluo-4 calcium flux; hits give high values; triggered by carbachol at its EC20 | B-score at 10 µM | 310,000 compounds, 0.45% hits | AID 463165 | P49798;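 active = B-score, a plate-corrected calcium signal, over three deviations above library mean, with baseline fluorescence within five deviations of library mean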;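 note: RGS4 expression induced by doxycycline in cells with stable M3 receptor; B-score is computed from the integrated fluorescence ratio over baseline after carbachol; higher B-score means a larger calcium signal and so more RGS4 inhibition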
Target sequence (P49798 whole entry, looked up): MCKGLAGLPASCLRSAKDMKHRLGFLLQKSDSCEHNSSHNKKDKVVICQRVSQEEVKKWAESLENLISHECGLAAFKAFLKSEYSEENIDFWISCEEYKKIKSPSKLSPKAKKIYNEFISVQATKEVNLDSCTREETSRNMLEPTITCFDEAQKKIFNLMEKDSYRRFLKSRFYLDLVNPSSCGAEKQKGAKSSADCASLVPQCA
MrgX1 allo act – human MrgX1 positive allosteric modulation, primary screen. 310,000 compounds, 0.63% hits. Q96LB2. AID 588675. MrgX1-HEK293, Fluo-4 calcium flux, FDSS; hits give high values. B-score at 10 µM;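 active = plate-corrected calcium response at least 3 library SD above typical, normal starting fluorescence, not activating the receptor alone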;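 note: compound read alongside a low EC10 to EC30 dose of BAM8-22 agonist; peak minus trough fluorescence over baseline measured at the second addition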
RGS4 act – RGS4 potentiation or activation; HEK293 M3R/inducible RGS4, carbachol calcium flux Fluo4; hits give low values; B-score at 10 µM; 310,000 compounds, 0.92% hits;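 active = B-score of the integrated calcium signal more than 4 SD below the library mean, with starting fluorescence not abnormally high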;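 note: negative B-score means reduced calcium response which marks RGS4 activation or potentiation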
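Assay system: HEK293 FlpIn-TREx cells, stable M3R, doxycycline-inducible RGS4 / Probe or stimulus: carbachol, ECmax concentration / Times: overnight RGS4 induction, 30 min dye load 37 °C, 20 min compound RT / Signal: kinetic calcium fluorescence imaging with Fluo4-AM dye, 2 µM / Measure: Agonist-evoked peak-minus-minimum fluorescence over baseline, integrated ratio, B score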
MrgX1 ag – agonists of human MrgX1 receptor | Q96LB2 | MrgX1-HEK293 cells, Fluo-4 calcium fluorescence, agonist mode; hits give high values | B-score at 10 µM | 310,000 compounds, 0.44% hits;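 active = calcium response B-score plate-corrected fluorescence ratio at least 3 library SD, with starting fluorescence B-score inside 5 SD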
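System – MrgX1-expressing HEK293 cells · Incubation – cells plated overnight, dye loaded 0.5 h 37 °C, 0.5 h room temperature · Technique – kinetic Fluo-4 NW fluorescence of intracellular calcium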
Active calls of the source: *; i = inactive; . = no result shown.

SMILES	MrgX1 antag	RGS4 inh	MrgX1 allo act	RGS4 act	MrgX1 ag
Cc1ccccc1NS(=O)(=O)c1ccc(C(=O)N2CCCC2)cc1	i	i	i	i	i
CC(=O)c1cc2ccc(O)cc2oc1=O	i	i	i	i	i
Cc1ccc(S(=O)(=O)N(C)c2ccc(OC(=O)CN3C(=O)NC4(CCCC4)C3=O)cc2)cc1C	i	i	i	i	i
CC(C)N1C(=O)CCC1C(=O)N1CCN(c2ccc(F)cc2)CC1 (configuration not stated)	i	i	i	i	i
CC1CCCCN1CCNC(=O)c1ccc2c(c1)N(Cc1ccccc1F)C(=O)c1ccccc1S2=O (configuration not stated)	i	i	i	-7.4*	i
C=CCOc1ccc(/C=C2\SC(=S)N(NS(=O)(=O)c3ccc(C)cc3)C2=O)cc1	i	i	i	-7*	i
Cc1ccc(NC(=O)c2cccnc2)cc1S(=O)(=O)N(C)C	i	i	i	i	i
CCCC(C(=O)NCc1ccco1)N(C(=O)CNS(=O)(=O)c1ccc(Cl)cc1)C1CCCC1 (configuration not stated)	-6.7*	i	i	i	i
CCOc1ccc(S(=O)(=O)N2CCN(C(=O)Cc3ccc(S(=O)(=O)N4CCOCC4)s3)CC2)cc1	i	i	i	-7.3*	i
O=C(NC1CC1)C1=C[C@@H](C2CC2)C[C@@H](OCc2ccc(CO)cc2)O1	i	i	i	i	i
CCN(C(=O)CCNC(=O)Cn1cnc2ccccc2c1=O)c1ccccc1F	i	i	i	i	i
CCOC(=O)Cc1csc(Nc2ccc(Cl)cc2)n1	i	i	i	i	i
COc1ccccc1CC(=O)Nc1nc(-c2ccc(F)c(F)c2)cs1	i	i	i	i	i
O=C(N1CCN(c2ccccn2)CC1)N1c2ccccc2Sc2ccccc21	i	i	i	-7.4*	i
COc1ccc(CCN(C(=O)c2cccc(F)c2)C2CC(=O)N(c3ccccc3)C2=O)cc1 (configuration not stated)	i	i	i	i	i
Cc1ccc(-n2cc(-c3ccc([N+](=O)[O-])cc3)[nH]c2=S)c(C)c1	i	i	9.7*	i	i
Cc1ccc(OCc2cc(C(=O)N(C)CCc3nc4ccccc4[nH]3)no2)cc1C	.	i	.	i	.
COc1ccc(C(=O)NCC2(c3ccccc3)CCCC2)c(OC)c1	-10*	i	10*	i	i
CC(=O)N1N=C(c2ccc(NS(C)(=O)=O)cc2)CC1c1ccc2nccnc2c1 (configuration not stated)	-7.2*	i	i	i	i
O=C(O)CC(NC(=O)OCc1ccccc1)c1ccccc1 (configuration not stated)	i	i	i	i	i
O=[N+]([O-])c1cccc(S(=O)(=O)N/N=C/c2ccc(O)cc2)c1	i	i	6.6*	i	i
Cc1ccccc1N/N=C/c1c(C)nc2ccccn12	i	i	8.5*	i	i
O=C(CC(=O)NN=C1CCCCCC1)NCc1cccnc1	i	i	i	i	i
CC(=O)c1c(C)nn(CC(=O)NC2CCCN(Cc3ccc(CC(C)C)cc3)C2)c1C (configuration not stated)	i	i	i	i	i
CCC(C)[C@H](NC(=O)C1CCN(C(=O)[C@H](Cc2ccccc2)NS(=O)(=O)c2ccc(C)cc2)CC1)C(=O)O (some centres not stated)	i	i	i	i	i
CC[n+]1c(/C=C/Nc2ccccc2)oc2ccc(OC)cc21	-7.4*	i	i	i	i
C=CCN1C(=O)/C(=C/c2ccc(O)c(OC)c2)S/C1=N/c1nccs1	i	i	9*	i	i
CN(CC(=O)NNC(=O)Cc1ccccc1F)S(=O)(=O)c1ccc(Cl)cc1	i	i	i	i	i
CC(=O)Nc1cccc(NC(=O)c2cc(-c3cccnc3)nc3ccc(Br)cc23)c1	i	i	i	i	i
Cc1sc2ncn(CC(=O)NCCCC(=O)N3CCCCC3)c(=O)c2c1C	i	i	i	i	i
